Experimental data taken from ChEMBL document CHEMBL1158479, “Synthesis and preliminary in vitro biological evaluation of 4-[(4-hydroxyphenyl)sulfanyl]but-3-en-2-one, a 4-mercaptophenol derivative designed as a novel bifunctional antimelanoma agent” (J Med Chem, 2009).

Key:
[1] = Cytotoxicity against mouse B16-F1 cells at 100 uM after 48 hrs by MTT assay relative to control in presence of 1-phenyl-2-thiourea; format: functional
[2] = Cytotoxicity against mouse B16-F1 cells at 100 uM after 48 hrs by MTT assay relative to control; format: functional
[3] = Cytotoxicity against mouse B16-F1 cells at 100 uM after 48 hrs by MTT assay relative to control in presence of N-acetyl-L-cysteine; format: functional
[4] = tested on: glutathione S-transferase; test: Stability assessed as half life in presence of rat glutathione S-transferase; format: ADME
[5] = tested on: glutathione S-transferase; test: Stability assessed as half life at pH 8 in presence of rat glutathione S-transferase; format: ADME
[6] = tested on: glutathione S-transferase; test: Stability assessed as half life at pH 7.4 in presence of rat glutathione S-transferase; format: ADME
[7] = tested on: glutathione S-transferase; test: Stability assessed as half life at pH 7.4 in presence of rat glutathione S-transferase in liver cytosol; format: physicochemical
Method in brief: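 The GSH reaction was run at pH 7.4 with and without rat liver cytosol, which served as the glutathione S-transferase source. t1/2 was derived from the time course of reaction with GSH.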

[8] = Cytotoxicity against mouse B16-F1 cells after 48 hrs by MTT assay; format: functional, cell-based
[9] = substrate: O=C(O)CSc1ccc(O)cc1; test: (§1) Activity of mushroom tyrosinase assessed as o-quinone formation; conditions: Agaricus bisporus
Method in brief: (§2)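 Mushroom tyrosinase kinetics were run by measuring the initial rate of enzyme-catalyzed o-quinone formation over increasing substrate concentrations. Km and Vmax were derived from these rates, and kcat and kcat/Km were calculated from them.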

[10] = substrate: COc1ccc(O)cc1; test: as §1; conditions: Agaricus bisporus; method in brief: as §2
[11] = substrate: O=C(O)CCSc1ccc(O)cc1; test: as §1; conditions: Agaricus bisporus; method in brief: as §2
[12] = substrate: O=C(O)CSc1ccc(O)cc1; test: (§3) Ratio of Kcat to Km of mushroom tyrosinase; conditions: Agaricus bisporus; method in brief: as §2
[13] = substrate: COc1ccc(O)cc1; test: as §3; conditions: Agaricus bisporus; method in brief: as §2
[14] = substrate: O=C(O)CCSc1ccc(O)cc1; test: as §3; conditions: Agaricus bisporus; method in brief: as §2

Molecule	half-life [4] [min]	half-life [5] [min]	half-life [6] [min]	Activity [1] [%]	Activity [2] [%]	Activity [3] [%]	further results
COc1ccc(O)cc1 [MEQUINOL]				78.7	61.3	60	
Oc1ccc(SSc2ccc(O)cc2)cc1				0	0.2	22.5	half-life [7]: < 1 min; IC50 [8]: 21.2 µM
Tyrosinase (Agaricus bisporus), O42713 (protein) MSLIATVGPTGGVKNRLNIVDFVKNEKFFTLYVRSLELLQAKEQHDYSSFFQLAGIHGLPFTEWAKERPSMNLYKAGYCTHGQVLFPTWHRTYLSVLEQILQGAAIEVAKKFTSNQTDWVQAAQDLRQPYWDWGFELMPPDEVIKNEEVNITNYDGKKISVKNPILRYHFHPIDPSFKPYGDFATWRTTVRNPDRNRREDIPGLIKKMRLEEGQIREKTYNMLKFNDAWERFSNHGISDDQHANSLESVHDDIHVMVGYGKIEGHMDHPFFAAFDPIFWLHHTNVDRLLSLWKAINPDVWVTSGRNRDGTMGIAPNAQINSETPLEPFYQSGDKVWTSASLADTARLGYSYPDFDKLVGGTKELIRDAIDDLIDERYGSKPSSGARNTAFDLLADFKGITKEHKEDLKMYDWTIHVAFKKFELKESFSLLFYFASDGGDYDQENCFVGSINAFRGTAPETCANCQDNENLIQEGFIHLNHYLARDLESFEPQDVHKFLKEKGLSYKLYSRGDKPLTSLSVKIEGRPLHLPPGEHRPKYDHTQARVVFDDVAVHVIN							Km [9]: 22.4 µM; kcat [9]: 0.461 s⁻¹; Km [10]: 46.8 µM; kcat [10]: 0.24 s⁻¹; Km [11]: 31.5 µM; kcat [11]: 0.972 s⁻¹; kcat/Km [12]: 20600; kcat/Km [13]: 5140; kcat/Km [14]: 31000

Second part, led by results:

half-life [4] [min]	half-life [5] [min]	half-life [6] [min]	Molecule	Activity [1] [%]	Activity [2] [%]	Activity [3] [%]	further results
2.2	6.1	20.5	CC(=O)/C=C/Sc1ccc(O)cc1				
7.24	18.4	38.6	CC(=O)/C=C\Sc1ccc(O)cc1				
